In ChEMBL document CHEMBL1145838, “Bioactive peptidic analogues and cyclostereoisomers of the minimal antinociceptive histogranin fragment-(7-10)” (J Med Chem, 2003):
Square brackets hold non-standard residues; d marks the D form. Peptide text beside a SMILES is read from it. Phe(4-Cl) = N[C@@H](Cc1ccc(Cl)cc1)C(=O)O

Key:
Rattus norvegicus = species on record: Rattus norvegicus; assay: Compound was tested for inhibition against [3H]raclopride to Rat brain membranes; assay type: functional, Membrane
Method in brief: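 Rat brain membranes (male Wistar, 250–300 g; 0.8 mg protein) in 5 mM Tris-HCl pH 7.4, incubated with 2.5 nM [3H]raclopride for 60 min at 22 °C alongside 9–12 peptide concentrations (10⁻¹⁰–10⁻⁴ M). Nonspecific binding defined with 10 μM (+)butaclamol. IC50 by nonlinear least-squares fit; mean ± SE of ≥3 experiments run in duplicate.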

Mus musculus [1] = species on record: Mus musculus; assay: Compound was tested for antinociceptive potency using mouse writhing pain assay; assay type: functional
Method in brief: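 Male Swiss Webster mice, 20–25 g, given peptide icv (10 μL in sterile water) or i.v.; 5 min later 1.0% AcOH (10 mL/kg) i.p. Doses 0, 0.25–50 nmol. Writhes counted for 10 min; % analgesia relative to vehicle controls, 10 mice per dose. AD50 and potency ratio with 95% CL by Litchfield–Wilcoxon.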

Mus musculus [2] = assay: Lack of Motor Effect measured as the time taken by the mice to remain on the rotarod after 15 min interval of icv administration of compound; assay type: functional
Method in brief: (§1)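 Male Swiss Webster mice pre-screened on a 2.5 cm rod at 8 rpm (two 1-min rounds; fallers excluded). Peptides (10 or 2.5 nmol) or water vehicle given icv, then mice placed on the rod for 2 min. Time on rod recorded as mean ± SE, groups of 10; Student's t-test.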

Mus musculus [3] = assay: Lack of Motor Effect measured as the time taken by the mice to remain on the rotarod after 30 min interval of icv administration of compound; assay type: functional; method in brief: as §1
Mus musculus [4] = assay: Lack of Motor Effect measured as the time taken by the mice to remain on the rotarod after 60 min interval of icv administration of compound; assay type: functional; method in brief: as §1

Row | SMILES | IC50 (Rattus norvegicus) [µM] | AD50 (Mus musculus [1]) [nmol mouse-1] | Time (Mus musculus [2]) | Time (Mus musculus [3]) | Time (Mus musculus [4])
1 | N=C(N)NCCC[C@H]1NC(=O)[C@H](Cc2ccc(O)cc2)NC(=O)[C@H](Cc2ccc(N)cc2)NC(=O)CNC1=O [listing 2 of 2 here] | – | 2.52 | – | – | –
2 | C[C@@H]1NC(=O)CNC(=O)[C@@H](CCCN=C(N)N)NC(=O)[C@H](Cc2ccc(O)cc2)NC1=O [listing 2 of 2 here] | – | 1.35 | 107 | 120 | 120
3 | C[C@@H]1NC(=O)[C@@H](CCC(N)=O)NC(=O)CNC(=O)[C@@H](CCCN=C(N)N)NC1=O | – | 13.3 | – | – | –
4 | C[C@H](NC(=O)[C@H](CCC(N)=O)NC(=O)CN)C(=O)N[C@@H](CCCN=C(N)N)C(=O)O (H-GQAR-OH) | – | 3.42 | – | – | –
5 | NCC(=O)N[C@@H](CCC(N)=O)C(=O)NCC(=O)N[C@@H](CCCN=C(N)N)C(=O)O (H-GQGR-OH) | – | 25.9 | – | – | –
6 | N=C(N)NCCC[C@H]1NC(=O)[C@H](Cc2ccc(O)cc2)NC(=O)[C@H](Cc2ccc(Cl)cc2)NC(=O)CNC1=O (cyclo(G[Phe(4-Cl)]Y[dR])) [listing 1 of 2 here] | 0.89 | – | – | – | –
7 | N=C(N)NCCC[C@H]1NC(=O)[C@H](Cc2ccc(O)cc2)NC(=O)[C@H](Cc2ccc(Cl)cc2)NC(=O)CNC1=O (cyclo(G[Phe(4-Cl)]Y[dR])) [listing 2 of 2 here] | – | 0.17 | 104.1 | 115.8 | 110.2

The next lines start with results.

Row | IC50 (Rattus norvegicus) [µM] | SMILES | AD50 (Mus musculus [1]) [nmol mouse-1] | Time (Mus musculus [2]) | Time (Mus musculus [3]) | Time (Mus musculus [4])
8 | 4.91 | NC(=O)CC[C@@H]1NC(=O)CNC(=O)[C@H](CCCN=C(N)N)NC(=O)[C@H](Cc2ccc(O)cc2)NC1=O | 2.26 | – | – | –
9 | 6.75 | NC(=O)CC[C@H]1NC(=O)CNC(=O)[C@@H](CCCN=C(N)N)NC(=O)[C@H](Cc2ccc(O)cc2)NC1=O | 4.21 | – | – | –
10 | 3.52 | N=C(N)NCCC[C@H]1NC(=O)[C@H](Cc2ccc(O)cc2)NC(=O)[C@H](Cc2ccc(N)cc2)NC(=O)CNC1=O [listing 1 of 2 here] | – | – | – | –
11 | 2.33 | C[C@@H]1NC(=O)CNC(=O)[C@@H](CCCN=C(N)N)NC(=O)[C@H](Cc2ccc(O)cc2)NC1=O [listing 1 of 2 here] | – | – | – | –
12 | 4.12 | NC(=O)CC[C@H]1NC(=O)CNC(=O)[C@H](CCCN=C(N)N)NC(=O)[C@H](Cc2ccc(O)cc2)NC1=O | 3.65 | – | – | –
13 | 12.5 | C[C@@H]1NC(=O)[C@@H](CCC(N)=O)NC(=O)CNC(=O)[C@H](CCCN=C(N)N)NC1=O | 7.05 | – | – | –
